Data set [1] relates to M21 human melanoma-xenografted nude mice. Conditions: mouse, in vivo; cited from earlier work.
For data set [2], the target named is MC1 receptor (Homo sapiens, UniProt Q01726). The data set can be described thus: In vitro competitive binding, MC1 receptor, M21 human melanoma cells, ^125I-. Put shortly: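 Intact M21 cells (1.5×10^5/well) were incubated for 2 h at 37 °C with ~30,000 cpm 125I-(Tyr2)-NDP-MSH plus 10−12 to 10−5 M test compound. Medium was MEM with 25 mM HEPES pH 7.4, 0.2% BSA and 0.3 mM 1,10-phenanthroline. Cells were rinsed twice with ice-cold 0.2% BSA/0.01 M PBS pH 7.4, lysed in 1 N NaOH for 5 min and gamma counted. Triplicate; IC50 calculated.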

In data set [3] the target is αvβ3 integrin receptor (Homo sapiens, UniProt P05106+P06756). It counts as binding. Put shortly:
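M21 cells (1×10^5/well) were placed on 0.65 µm filter plates and incubated for 2 h at 25 °C with ~30,000 cpm 125I-echistatin and 10−11 to 10−4 M test compound. The binding medium was HEPES-buffered MEM pH 7.4 with BSA and phenanthroline. Bound and free ligand were separated by vacuum filtration with two ice-cold BSA/PBS pH 7.4 rinses, and the PVDF filters were gamma counted. Triplicate; IC50 calculated.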

“Also recorded” adds a separate entry of the source. Where a SMILES comes first, the peptide text is derived from it. Bridges are numbered along the chain shown (N, C = ends). [ ]: non-standard residue; d: D form. Aoc = NCCCCCCCC(=O)O

For the molecule “cyclic(Arg-Gly-Asp-DTyr-Asp)-Lys-(^99mTc-[Cys^3,4,10, D-Phe^7, Arg^11]α-MSH3–13) (bicyclic or more) [^99mTc-RGD-Lys-(Arg^11)CCMSH]”, in data set [1], the “melanoma uptake relative to ^99mTc-RAD-Lys-(Arg^11)CCMSH” value was 2.5 times and the “melanoma uptake relative to ^99mTc-RGD-Lys-(Arg^11)CCMSHscramble” value is recorded as 2.2 times.
Take `CC(C)[C@H](NC(=O)[C@@H]1CCCN1C(=O)[C@H](CCCNC(=N)N)NC(=O)[C@H](CS)NC(=O)[C@H](Cc1c[nH]c2ccccc12)NC(=O)[C@H](CCCNC(=N)N)NC(=O)[C@@H](Cc1ccccc1)NC(=O)[C@H](Cc1c[nH]cn1)NC(=O)[C@H](CCC(=O)O)NC(=O)[C@H](CS)NC(=O)[C@H](CS)NC(=O)CCCCCCCNC(=O)[C@@H]1CC(=O)N[C@@H](CCCNC(=N)N)C(=O)NCC(=O)N[C@@H](CC(=O)O)C(=O)N[C@H](Cc2ccc(O)cc2)C(=O)N1)C(N)=O` [RGD-Aoc-(Arg^11)CCMSH] (RGD[dY]D[Aoc]CCEH[dF]RWCRPV-NH2; lactam N-5): the IC50 (in general, the concentration that gives 50% inhibition) in data set [2] was found to be 1.5 ± 0.2 nM. The “MC1 receptor binding affinity, compared with RGD-PEG2-(Arg^11)CCMSH” value in data set [2] (M21 cells) is reported as “stronger receptor binding affinity; also recorded: slightly stronger binding affinities”. In data set [3], the IC50 stood at 1130 ± 26 nM. Further, in data set [3] (M21 cells), the “binding affinity for αvβ3 integrin receptor (in words)” value is “low micromolar range” and the “αvβ3 integrin receptor binding affinity, compared with RGD-PEG2-(Arg^11)CCMSH” value is “stronger receptor binding affinity; also recorded: slightly stronger binding affinities”.

These data come from publication PMC4361317 (Nuclear medicine and biology, 2014).
